Assay results reported in ChEMBL document CHEMBL4265908, “Structure-activity and structure-property relationships of novel Nrf2 activators with a 1,2,4-oxadiazole core and their therapeutic effects on acetaminophen (APAP)-induced acute liver injury” (Eur J Med Chem, 2018).
Converted amounts (≈) assume the structure as drawn. The source made the active and inactive calls. The calls are words filed in the database; no cut-off is given here.

Experiments:
Mus musculus [1] = test: In vivo activation of Nrf2 in APAP-induced liver injury in C57BL/6 mouse assessed as increase in GCLM mRNA expression level administered ip for 7 consecutive days followed by APAP challenge 1 hr post last compound dose and measured after 24 hrs by qRT-PCR analysis; type: functional, organism-based
Summary of the method: (§1)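 Female C57BL/6 mice (20–25 g, n = 10/group) received 10, 50 or 100 mg/kg/day ip in saline for 7 days. One hour after the last dose they received APAP 300 mg/kg in saline. Killed 24 h later. Serum ALT/AST by kit. Liver homogenates (pH 7.0 phosphate) used for GSH (A420, μmol/g protein), GST (A412, U/mg protein) and SOD. Liver also analyzed by western blot (β-actin normalized), qRT-PCR (GAPDH normalized) and H&E.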

[2] = biological target: T1, Nuclear factor erythroid 2-related factor 2 (Homo sapiens) (UniProt Q16236); test: Activation of Nrf2 in human LO2 cells assessed as increase in GCLM mRNA expression level by qRT-PCR analysis; type: cell-based
T1 sequence (whole entry): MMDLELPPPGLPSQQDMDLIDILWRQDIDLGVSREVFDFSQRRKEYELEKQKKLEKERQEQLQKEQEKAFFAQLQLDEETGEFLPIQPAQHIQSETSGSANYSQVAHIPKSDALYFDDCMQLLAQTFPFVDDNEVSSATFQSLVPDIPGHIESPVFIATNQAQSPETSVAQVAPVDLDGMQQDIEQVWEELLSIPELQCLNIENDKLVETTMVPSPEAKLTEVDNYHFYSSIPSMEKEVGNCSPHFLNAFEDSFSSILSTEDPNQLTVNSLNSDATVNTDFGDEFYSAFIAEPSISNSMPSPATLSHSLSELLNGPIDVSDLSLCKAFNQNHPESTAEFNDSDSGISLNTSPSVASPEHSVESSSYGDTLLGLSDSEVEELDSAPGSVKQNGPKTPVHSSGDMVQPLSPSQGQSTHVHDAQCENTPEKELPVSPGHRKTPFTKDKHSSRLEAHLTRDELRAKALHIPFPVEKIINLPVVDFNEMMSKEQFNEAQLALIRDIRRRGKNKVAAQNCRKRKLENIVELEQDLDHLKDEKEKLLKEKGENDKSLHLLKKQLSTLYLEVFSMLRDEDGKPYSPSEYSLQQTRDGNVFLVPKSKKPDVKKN
Summary of the method: (§2)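 LO2 cells in DMEM with 10% FBS were exposed to 0, 2.5, 5, 10, 20 or 40 μM compound for 12 h. Transcripts measured by qRT-PCR: 40 cycles of 95 °C for 5 s and 60 °C for 30 s. Normalized to GAPDH and expressed as fold over the untreated control. Mean ± SD, n = 3.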

L02 [3] = test: Hepatoprotective activity against APAP-induced cell injury in human LO2 cells assessed as increase in cell viability at 20 uM pretreated for 24 hrs followed by APAP treatment measured after 24 hrs by MTT assay; type: functional
Summary of the method: (§3)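 LO2 cells plated for 12 h and pretreated for 24 h with 5, 10 or 20 μM compound. One arm was first transfected with 50 nM Nrf2 siRNA before receiving 20 μM compound. Medium then replaced with medium containing 8 mM APAP for 24 h. Viability by MTT at A570. Mean ± SD of three experiments.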

Mus musculus [4] = test: Hepatoprotective activity against APAP-induced liver injury in C57BL/6 mouse assessed as reduction in serum ALT levels administered ip for 7 consecutive days followed by APAP challenge 1 hr post last compound dose and measured after 24 hrs; type: functional, organism-based; summary of the method: as §1
[5] = Intrinsic aqueous solubility of the compound by potentiometric titration method; type: physicochemical
Summary of the method: (§4)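 Intrinsic aqueous solubility and logD at pH 7.4 determined by Avdeef-Bucher potentiometric titration on a pION Gemini Profiler.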

[6] = biological target: T1, Nuclear factor erythroid 2-related factor 2 (Homo sapiens); test: Activation of Nrf2 in human LO2 cells assessed as increase in HO-1 mRNA expression level by qRT-PCR analysis; type: cell-based; summary of the method: as §2
Mus musculus [7] = test: In vivo activation of Nrf2 in APAP-induced liver injury in C57BL/6 mouse assessed as increase in Nrf2 protein expression level at 10 to 100 mg/kg, ip administered for 7 consecutive days followed by APAP challenge 1 hr post last compound dose and measured after 24 hrs by Western blot analysis; type: functional, organism-based; summary of the method: as §1
[8] = Lipophilicity, log D of the compound at pH 7.4 by potentiometric titration method; type: physicochemical; conditions: buffer; summary of the method: as §4
Mus musculus [9] = test: Hepatoprotective activity against APAP-induced liver injury in C57BL/6 mouse assessed as increase in GSH levels administered ip for 7 consecutive days followed by APAP challenge 1 hr post last compound dose and measured after 24 hrs; type: functional, organism-based; summary of the method: as §1
Mus musculus [10] = test: In vivo activation of Nrf2 in APAP-induced liver injury in C57BL/6 mouse assessed as increase in Nrf2 mRNA expression level administered ip for 7 consecutive days followed by APAP challenge 1 hr post last compound dose and measured after 24 hrs by qRT-PCR analysis; type: functional, organism-based; summary of the method: as §1
Mus musculus [11] = test: In vivo activation of Nrf2 in APAP-induced liver injury in C57BL/6 mouse assessed as increase in HO-1 mRNA expression level administered ip for 7 consecutive days followed by APAP challenge 1 hr post last compound dose and measured after 24 hrs by qRT-PCR analysis; type: functional, organism-based; summary of the method: as §1
Mus musculus [12] = test: In vivo activation of Nrf2 in APAP-induced liver injury in C57BL/6 mouse assessed as increase in HO-1 protein expression level at 10 to 100 mg/kg, ip administered for 7 consecutive days followed by APAP challenge 1 hr post last compound dose and measured after 24 hrs by Western blot analysis; type: functional, organism-based; summary of the method: as §1
HepG2 = test: Cytotoxicity against human HepG2 cells at 80 uM after 24 hrs by MTT assay; type: cell-based; conditions: hepg2, 24 h
[13] = biological target: T1, Nuclear factor erythroid 2-related factor 2 (Homo sapiens); test: Activation of Nrf2 in human LO2 cells cotreated with Nrf2 siRNA assessed as increase in Nrf2 mRNA expression level at 20 uM by qRT-PCR analysis; type: cell-based
Summary of the method: (§5)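 LO2 cells plated at 7 × 10^5 per 60 mm dish and transfected with 50 nM Nrf2 siRNA (scrambled siRNA as control). After 24 h, fresh medium was added and cells grown a further 48 h. Then 20 μM compound for 12 h. Nrf2, NQO1, GCLM and HO-1 mRNA measured by qRT-PCR, normalized to GAPDH, as fold over control.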

Mus musculus [14] = test: Hepatoprotective activity against APAP-induced liver injury in C57BL/6 mouse assessed as increase in GST levels administered ip for 7 consecutive days followed by APAP challenge 1 hr post last compound dose and measured after 24 hrs; type: functional, organism-based; summary of the method: as §1
[15] = biological target: T1, Nuclear factor erythroid 2-related factor 2 (Homo sapiens); test: Activation of Nrf2 in human LO2 cells cotreated with Nrf2 siRNA assessed as increase in HO-1 mRNA expression level at 20 uM by qRT-PCR analysis; type: cell-based; summary of the method: as §5
Mus musculus [16] = test: Hepatoprotective activity against APAP-induced liver injury in C57BL/6 mouse assessed as increase in SOD levels administered ip for 7 consecutive days followed by APAP challenge 1 hr post last compound dose and measured after 24 hrs by NBT assay; type: functional, organism-based; summary of the method: as §1
L02 [17] = test: Hepatoprotective activity against APAP-induced cell injury in human LO2 cells cotreated with Nrf2 siRNA assessed as cell viability at 20 uM pretreated for 24 hrs followed by APAP treatment measured after 24 hrs by MTT assay; type: functional; conditions: read-out: Activity; summary of the method: as §3

Which results are given for `Cc1ccc(-c2noc(-c3ccc(F)c(F)c3)n2)cn1`?
Activity (Mus musculus [1]): Dose-dependent effect; Activity [2]: Dose-dependent effect; Activity (L02 [3]): 80%; Activity (Mus musculus [4]): Dose-dependent effect; solubility [5]: 250 µM (≈ 68.3 µg/mL); Activity [6]: Dose-dependent effect; Activity (Mus musculus [7]): Active; logD [8]: 3.07; Activity (Mus musculus [9]): Dose-dependent effect; Activity (Mus musculus [10]): Dose-dependent effect; Activity (Mus musculus [11]): Dose-dependent effect; Activity (Mus musculus [12]): Active; Activity (HepG2): Non-Toxic; Activity [13]: Active; Activity (Mus musculus [14]): Dose-dependent effect; Activity [15]: Active; Activity (Mus musculus [16]): Dose-dependent effect; viability at 20 µM (L02 [17]): 50%
